PubChem BioAssay
Records with an inconclusive call do not appear.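 How the source made its calls, unless noted: active means growth inhibition above 25% in both replicates, a cutoff set 3 SD above the mean; inconclusive means above 25% in only one replicate; inactive means the rest.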

Tests used:
[1] = S. cerevisiae growth inhibition in permissive medium (OD615), pilot counter-assay for S. cerevisiae lifespan shortening project, permissive growth control (AID 705); conditions: OD615, 24 h, at 10 µM, stronger effect = higher value
Outline: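 assay system = Saccharomyces cerevisiae strain carrying genetically modified DeaD replicative-lifespan system | technique = absorbance (optical density) at 615 nm | buffer or medium = permissive raffinose/galactose medium | timing = cells pre-grown 4 h, then 24 h compound exposure, 30 °C humidified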

[2] = S. cerevisiae growth inhibition in restrictive medium, OD615, pilot screen, restrictive growth control, yeast lifespan reduction project (AID 706;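 active means growth inhibition above a set limit, 3 SD over mean compound inhibition, in both replicates, cut at about 43% in these data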;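 further: modified DeaD lifespan yeast strain shifted to restrictive glucose medium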); conditions: OD615, 48 h, at 10 µM, stronger effect = higher value
Outline: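 System: modified S. cerevisiae. Buffer or medium: CSMM-D glucose medium. Incubation: 4 h pre-growth plus 48 h compound exposure, 30 °C. Detection: absorbance (optical density) measured at 615 nm.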

[3] = doxorubicin toxicity protection in MRP-1 cells – H69AR cells, CellTiter-Glo, duplicate, MRP-1 activator project, pilot screen (AID 807;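 active means viability increase at or above a cutoff of the median across tested compounds plus 3 SD, cut at about 8.5% in these data, passing the limit was not always enough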;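 further: compound pretreatment 18-22 h then 72 h combined with doxorubicin; 0% = doxorubicin alone and 100% = vehicle without doxorubicin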); conditions: H69AR viability with doxorubicin, CellTiter-Glo luminescence; at 10 µM; stronger effect = higher value
[4] = viability of HCT116 without oncogenic beta-catenin – human colon tumor cells, pilot screen (AID 823;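 active means cell viability at or below a set limit in both duplicate runs, the limit being the all-compound median minus 4 SD, cut at about 23% in these data, passing the limit was not always enough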;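 further: 0% = wells killed by 20 µM Hyamine and 100% = untreated DMSO cell wells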); conditions: HCT116 beta-catenin knockout viability, CellTiter-Glo, 60 h; at 10 µM; stronger effect = lower value
[5] = viability of PTEN-null HCT116 cells – cell-based, HCT116 clonal line, CellTiter-Glo, pilot screen (AID 824;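 active means viability at or below 27.92% in each of two runs, the all-compound median minus 4 SD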;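 further: 0% = 20 µM Hyamine control and 100% = vehicle cell control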); conditions: HCT116 PTEN-deleted viability, 60 h, at 10 µM, stronger effect = lower value
[6] = RAM pathway blockade in budding yeast – dse1pr::URA3 reporter, 5-FOA selection, pilot screen (AID 869;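 active means inhibition over a set limit, the all-compound mean plus 3 SD, in both replicate runs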;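 further: 0% = DMSO wells with no growth and 100% = 10 µM 1-NA-PP1 with full growth; RAM network block rescues cells from 5-FOA so hits raise OD615 growth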); conditions: S. cerevisiae dse1pr::URA3 5-FOA growth, OD615, 2 d; at 10 µM; stronger effect = higher value; strain carries analog-sensitive mutant Cbk1 kinase
[7] = RAM signaling pathway blockade in yeast – S. cerevisiae, Pdr1DBD-CYC8 efflux-inhibited sensitized strain, primary screen (AID 1298;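 active means RAM network inhibition above 8.4% in each of two replicates, 3 SD over the compound average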;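 further: 0% = DMSO untreated cells without growth and 100% = 10 µM 1-NA-PP1 full growth; higher means more yeast growth rescued from 5-FOA killing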); conditions: S. cerevisiae cbk1-as DSE1-URA3 strain, 5-FOA growth OD615, 2 d; at 50 µM; stronger effect = higher value

CCOC(=O)N1CCC(Nc2c(N3CCN(c4cc(Cl)ccc4C)CC3)c(=O)c2=O)CC1
inactive: growth inhibition [1] 3.09% | growth inhibition [2] 4.44% | viability increase [3] -2.34% | viability [4] 71.9% | viability [5] 72.3% | inhibition [6] 2.42% | RAM network inhibition [7] 2.95%

CCOC(=O)c1sc(NC(=O)c2cccnc2)nc1C
inactive: growth inhibition [1] -7.2% | growth inhibition [2] -2% | viability increase [3] -3.19% | viability [4] 102% | viability [5] 97.7% | inhibition [6] 1.7% | RAM network inhibition [7] 1.1%

CC(C)(C)C1(C)OC(C(N)=O)C(C(N)=O)O1 (stereo not drawn)
inactive: growth inhibition [1] -7.22% | growth inhibition [2] -1.06% | viability increase [3] 0.03% | viability [4] 98.2% | viability [5] 95.7% | inhibition [6] 0.785% | RAM network inhibition [7] 1.14%

CC(=O)NCCn1c(C)cc2ccccc21
inactive: growth inhibition [1] 2.67% | growth inhibition [2] -0.185% | viability increase [3] -0.52% | viability [4] 95.3% | viability [5] 105% | inhibition [6] 0.97% | RAM network inhibition [7] 0.86%

CCOC(=O)c1cnc2nc[nH]n2c1=O
inactive: growth inhibition [1] 1.53% | growth inhibition [2] 11.7% | viability increase [3] 2.64% | viability [4] 104% | viability [5] 103% | inhibition [6] 0.33% | RAM network inhibition [7] -0.24%

COCCN1C(=O)c2oc3ccccc3c(=O)c2C1c1cccc(O)c1 (stereo not drawn)
inactive: growth inhibition [1] -7% | growth inhibition [2] -8.97% | viability increase [3] -0.6% | viability [4] 107% | viability [5] 94.3% | inhibition [6] 1.1% | RAM network inhibition [7] 2.85%

CNC(=O)C1CC(=O)N(c2ccc(C)cc2)C1 (stereo not drawn)
inactive: growth inhibition [1] -11.6% | growth inhibition [2] -11.4% | viability increase [3] 0.85% | viability [4] 98.5% | viability [5] 102% | inhibition [6] 0.395% | RAM network inhibition [7] 2.24%

COc1cc(-c2nc3cnccn3c2Nc2ccccc2)ccc1O
inactive: growth inhibition [1] -7.8% | growth inhibition [2] 0.535% | viability increase [3] -5.59% | viability [4] 47.8% | viability [5] 44.7% | inhibition [6] 2.43% | RAM network inhibition [7] 0.41%

O=C(C1CCN(S(=O)(=O)c2cccc3cccnc23)CC1)N1CCN(c2ccc(Cl)cc2)CC1
inactive: growth inhibition [1] -3.56% | growth inhibition [2] 0.215% | viability increase [3] -1.23% | viability [4] 31.1% | viability [5] 38.6% | inhibition [6] 1.4% | RAM network inhibition [7] 4.56%

COc1cccc(C2NC(=O)NC(C)=C2C(=O)Nc2ccc(C)cc2)c1OC (stereo not drawn)
inactive: growth inhibition [1] -1.23% | growth inhibition [2] -4.83% | viability increase [3] 0.13% | viability [4] 98.5% | viability [5] 99.7% | inhibition [6] 0.455% | RAM network inhibition [7] 6.12%

CC(=O)c1c(C)[nH]c(C(=O)N2CCN(c3ncccn3)CC2)c1C
inactive: growth inhibition [1] -2.15% | growth inhibition [2] -5.67% | viability increase [3] -1.39% | viability [4] 86.8% | viability [5] 96.6% | inhibition [6] 1.43% | RAM network inhibition [7] -0.51%

CCOc1ccc(N(CC(=O)NCC(C)C)S(C)(=O)=O)cc1
inactive: growth inhibition [1] 6.66% | growth inhibition [2] -4.28% | viability increase [3] -0.04% | viability [4] 98% | viability [5] 102% | inhibition [6] 0.96% | RAM network inhibition [7] 1.12%

Cn1c(NC(=O)c2ccccc2Br)cc(=O)n(C)c1=O
inactive: growth inhibition [1] -9.54% | growth inhibition [2] -19.3% | viability increase [3] -3.97% | viability [4] 105% | viability [5] 94.5% | inhibition [6] 1.15% | RAM network inhibition [7] 0.36%

O=c1nc(-c2ccccc2)cn[nH]1
inactive: growth inhibition [1] -4.61% | growth inhibition [2] -4.27% | viability increase [3] -0.11% | viability [4] 101% | viability [5] 105% | inhibition [6] 1.29% | RAM network inhibition [7] 2.6%

CCOc1ccc(NS(=O)(=O)c2ccc3[nH]c(=O)oc3c2)cc1
inactive: growth inhibition [1] -11.6% | growth inhibition [2] -10.5% | viability increase [3] 1.01% | viability [4] 101% | viability [5] 92.6% | inhibition [6] 3.46% | RAM network inhibition [7] 4.48%

C/C(=C1/SC(N2CCOCC2)=NC1=O)c1ccc(Br)cc1
inactive: growth inhibition [1] -1.67% | growth inhibition [2] 3.21% | viability increase [3] -1.99% | viability [4] 94.5% | viability [5] 101% | inhibition [6] 1.26% | RAM network inhibition [7] 0.72%

O=C(CCS(=O)(=O)c1cccs1)N1CCCC1
inactive: growth inhibition [1] -1.4% | growth inhibition [2] -7.61% | viability increase [3] -1.26% | viability [4] 94% | viability [5] 96.2% | inhibition [6] 2.58% | RAM network inhibition [7] 1.19%

Cc1occc1-c1nnc(SCCCC(=O)c2ccc(F)cc2)n1C
inactive: growth inhibition [1] -1.02% | growth inhibition [2] 3.81% | viability increase [3] 0.66% | viability [4] 74.4% | viability [5] 87.4% | inhibition [6] 1.5% | RAM network inhibition [7] 6.28%

O=C(c1oc(=O)c2ccccc2c1-c1ccccc1)N1CCN(C2CCCCC2)CC1
inactive: growth inhibition [1] -7.33% | growth inhibition [2] -0.045% | viability increase [3] -1.86% | viability [4] 95.5% | viability [5] 97.4% | inhibition [6] 1.16% | RAM network inhibition [7] 6.22%

CCN(CC)S(=O)(=O)c1cc(C(=O)Nc2ccc(Cl)cn2)ccc1C
inactive: growth inhibition [1] -5.56% | growth inhibition [2] -11.5% | viability increase [3] 2.78% | viability [4] 52.9% | viability [5] 74.2% | inhibition [6] 1.1% | RAM network inhibition [7] -0.26%

O=C(NCc1cccs1)C1CCN(S(=O)(=O)c2cccc3cccnc23)CC1
inactive: growth inhibition [1] -3.73% | growth inhibition [2] -6.17% | viability increase [3] -0.65% | viability [4] 93% | viability [5] 90.7% | inhibition [6] -0.03% | RAM network inhibition [7] 1.45%

NC(=O)CSc1nnc(-c2ccncc2)n1-c1ccc(Cl)cc1
inactive: growth inhibition [1] -5.39% | growth inhibition [2] 0.11% | viability increase [3] -1.78% | viability [4] 97.7% | viability [5] 94.1% | inhibition [6] 0.785% | RAM network inhibition [7] 1.57%

COc1ccc(Nc2cc(C)nc3nc(C)nn23)c(OC)c1
inactive: growth inhibition [1] -2.91% | growth inhibition [2] 4.67% | viability increase [3] -1.65% | viability [4] 109% | viability [5] 106% | inhibition [6] 0.83% | RAM network inhibition [7] 0.32%

CSc1nc2ccc(NS(=O)(=O)c3ccc4c(c3)OCCO4)cc2s1
inactive: growth inhibition [1] 0.175% | growth inhibition [2] 0.53% | viability increase [3] 0.31% | viability [4] 90.8% | viability [5] 88.4% | inhibition [6] 0.865% | RAM network inhibition [7] 5.46%
